# The full list was thinned out, with hits kept by preference.
# L major viab – reduces viability of Leishmania major promastigotes; resazurin fluorescence viability; inhibition, % at 10 µM; 200,000 compounds, 9% hits; AID 1063; in the data active means inhibition above about 50%;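 further: promastigotes grown with compound for 44 hours at 28 °C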
# S1P4 antagonist – antagonists of human S1P4 receptor | 220,000 compounds, 0.26% hits | inhibition, % at 4.98 µM | O95977 | S1P4-expressing cells, antagonist mode, reporter read-out; in the data active means inhibition above about 29%;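 further: 0% = wells stimulated with agonist and 100% = vehicle wells without agonist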
# S1P3 antag – blocks the human S1P3 receptor. inhibition, % at 4.98 µM. 170,000 compounds, 0.27% hits. CHO S1P3 NFAT-BLA reporter, FRET fluorescence, antagonist mode;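 active means inhibition above the plate cutoff, the mean inhibition of test wells on that plate plus 3 SD, cut at about 28% in these data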;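 further: cells challenged with S1P at its EC80 of 0.8 µM; blue over green emission ratio from cleaved BLA substrate after 4 h stimulation; 0% = S1P-stimulated wells and 100% = unstimulated DMSO-only wells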
# S1P4 agonist – human S1P4 receptor agonism | O95977 | S1P4-expressing cell line, agonist reporter assay | activation, % at 4.98 µM | 220,000 compounds, 0.35% hits; in the data active means activation above about 11%;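 further: 0% = DMSO vehicle and 100% = reference agonist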
# MDM2 E3 inh – blocks human Mdm2 ubiquitin ligase activity. Q00987. cell-based MDM2 ubiquitination luciferase reporter, 2 h; 0 = plate control, 100 = twice control, blank-subtracted. signal enhancement, % at 5 µM. 210,000 compounds, 0.11% hits. AID 1230;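 active means signal enhancement of 30% or more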;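 further: luminescence tracks abundance of the self-degrading MDM2-luciferase fusion protein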
# Target sequence (Q00987 whole entry, looked up, the tested form may be a part): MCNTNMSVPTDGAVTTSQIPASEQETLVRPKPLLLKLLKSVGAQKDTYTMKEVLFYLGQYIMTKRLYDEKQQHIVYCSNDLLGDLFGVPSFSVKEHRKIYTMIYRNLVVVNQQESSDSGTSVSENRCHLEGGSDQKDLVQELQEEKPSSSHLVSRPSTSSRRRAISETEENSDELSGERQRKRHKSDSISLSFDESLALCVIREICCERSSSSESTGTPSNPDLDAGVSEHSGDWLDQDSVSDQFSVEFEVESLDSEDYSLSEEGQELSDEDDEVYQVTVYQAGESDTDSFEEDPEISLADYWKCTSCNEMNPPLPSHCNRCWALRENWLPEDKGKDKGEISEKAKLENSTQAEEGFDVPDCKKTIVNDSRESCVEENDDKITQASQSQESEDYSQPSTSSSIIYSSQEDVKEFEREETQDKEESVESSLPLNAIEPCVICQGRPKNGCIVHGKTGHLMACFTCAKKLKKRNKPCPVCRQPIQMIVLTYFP
#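 Assay system: stable mammalian line carrying autodegrading MDM2–luciferase fusion reporter; amount: 2000 cells seeded into each well; buffer or medium: DMEM; benchmarks: plate control and blank wells; signal: luciferase luminescence; timing: 2 h compound exposure at 37 °C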
# Numbers without * were called inactive; / = no result shown.
SMILES,L major viab,S1P4 antagonist,S1P3 antag,S1P4 agonist,MDM2 E3 inh
Cc1ccc(CS(=O)(=O)CCC(=O)NCCCN2CCCC2)cc1,-6,-15,82*,1,-11
O=[N+]([O-])c1cc(/C=N/Nc2nc3ccccc3[nH]2)c(O)cc1O,99*,-16,3,2,-11
N#Cc1ccc(-c2ccc(OCC(O)CN3CCOCC3)cc2)cc1 (stereo unspecified),84*,6,-20,0,-16
COC(=O)c1[nH]c2ccccc2c1NC(=O)CN1CC(C)OC(C)C1 (stereo unspecified),-2,7,/,-1,-17
Cc1ccc(O)c(/C=N/NC(=O)C2=NNC(c3ccccc3)(c3ccccc3)C2)c1,100*,-16,/,-1,-7
COC(=O)c1ccccc1NC(=O)CSc1nc(C)cc(C)n1,-4,12,9,-2,-4
CCOc1ccc(-c2nnc(SCc3nnc(-c4ccccc4)o3)n2-c2ccccc2F)cc1,99*,20,-3,0,-9
COc1ccc([N+](=O)[O-])cc1NC(=O)c1cn(-c2ccc(Cl)cc2)c(=O)c2ccccc12,60*,-12,-13,0,3
CCN(CC)S(=O)(=O)c1cccc(C(=O)N/N=C(\C)c2ccc(O)cc2O)c1,68*,-6,3,-1,-11
CCOc1ccc(OCC)c(NS(=O)(=O)c2ccc3c(c2)CCN3C(=O)C2CCC2)c1,99*,8,/,-1,-11
COc1cccc(C(c2nnnn2CCc2ccccc2)N2CCN(c3ccccc3)CC2)c1OC (stereo unspecified),55*,-3,-2,0,-11
O=C(ONc1ccc(N=NC(=O)c2ccccc2O)cc1)c1ccccc1,0,-11,/,-2,-9
COc1ccc(-n2nnnc2/C=C\Nc2ccc(C)cc2)cc1,/,0,-12,-2,-12
C/C(=N\NC(=O)c1ccccn1)c1ccc(C(=O)O)s1,-6,-1,-5,0,-1
COC(=O)c1cc(CNC(=O)c2cccc(Cl)c2)ccc1OC,7,-9,-3,1,-13
CC1CCCCN1CCCNC(=O)c1ccc2c(=O)n(CCc3ccccc3)c(=O)[nH]c2c1 (stereo unspecified),24,-6,/,1,-17
CC(O)CNCc1ccc(-c2ccccc2)cc1 (stereo unspecified),89*,-3,/,-1,-6
Cc1cc(N/C=C/C(=O)c2cccc3ccccc23)no1,0,-4,/,0,-9
COc1ccc2c(c1)-c1c(ssc1=S)C(C)(C)N2,21,1,/,-1,-23
Cn1c(=O)c2c(nc(N3CCN(c4ccc([N+](=O)[O-])cc4)CC3)n2C)n(C)c1=O,/,-6,7,-1,-19
COc1ccc(-c2cc(C(F)F)n3ncc(C(=O)N4CCSCC4)c3n2)cc1,48,-30,-4,0,4
CC(=O)Nc1ccc(S(=O)(=O)N2CC3(C)CC2CC(C)(C)C3)cc1 (stereo unspecified),47,-1,-13,1,2
Cc1cccc(C(=O)N[C@H](C(=O)Nc2cc(S(=O)(=O)N3CCCCC3)ccc2C)C(C)C)c1,-1,-11,-2,2,-13
CN(Cc1cn(C)c2ccccc12)C(=S)Nc1cc(F)cc(F)c1,74*,-18,2,1,-3
O=C1c2cccc3c([N+](=O)[O-])ccc(c23)C(=O)N1c1ccc(Cl)cn1,100*,23,/,5,-24
SMILES,L major viab,S1P4 antagonist,S1P3 antag,S1P4 agonist,MDM2 E3 inh
CC1=CC(=NOC(=O)/C=C/c2ccccc2)C=C(C)C1=O,101*,-15,/,2,-8
CCOC(=O)C1CCCN(CCC(C)c2ccccc2)C1 (stereo unspecified),78*,-5,14,-2,-15
COc1cccc(Cn2c(NCc3cccnc3)nc3c2c(=O)n(C)c(=O)n3C)c1,4,-5,/,2,6
CCN=c1scc(-c2cccs2)n1/N=C/c1cc(OC)ccc1O,75*,-7,-23,1,-21
Cc1ccc(NC(=O)CNC(=O)c2cccs2)cc1S(=O)(=O)Nc1ccc(Cl)cc1,57*,-11,-3,0,3
COc1cc(S(=O)(=O)N2CCN(C(=O)c3ccccc3F)CC2)c(OC)cc1NC(C)=O,-1,-6,-24,-2,-17
O=C(CN1CCN(c2ccccc2)CC1)N1CCc2[nH]c3ccccc3c2C1,91*,-19,/,0,-2
CCN1C(=O)C(CC(=O)Nc2ccc(OC)cc2)N(Cc2ccc3c(c2)OCO3)C1=S (stereo unspecified),48,-17,4,-2,-16
COc1cccc(N=Nc2c(=O)[nH]n3c(C)cc(C)nc23)c1,1,2,10,1,-11
O=C(COc1ncnc2sccc12)N1CCN(C(=O)c2ccco2)CC1,-6,-22,-9,2,-9
CCCc1cc(O)c2c(C)cc(=O)oc2c1,-2,2,/,-1,-5
Cc1cccc(Cn2c(Cc3ccccc3)nc3ccccc32)c1,92*,-9,-8,1,-6
Oc1ccccc1C1=Nc2nc3ccccc3n2C(c2ccccc2)C1 (stereo unspecified),91*,2,12,1,-10
CC(C)COc1ccc(Cc2cnc(N)nc2N)cc1,72*,-27,/,0,-3
CCOC(=O)c1c(-c2ccc(C)cc2)csc1NC(=O)CCN1CCOCC1,97*,-26,2,0,-88
COc1ccc(C(C(=O)NC2CCCC2)N(C(=O)c2snc(-c3ccc(F)cc3)c2N)c2ccc(OC)cc2)cc1 (stereo unspecified),63*,-9,/,2,-11
Cc1ccc(-n2cc(-c3ccccc3)c3c(NN4CCOCC4)ncnc32)cc1,81*,-36,1,1,-8
CCc1ccc(NC(=O)CC2C(=O)N(c3ccc(C)cc3)C(=O)N2C2CC2)cc1 (stereo unspecified),18,0,-18,1,-2
Nc1nc(NCCCN2CCOCC2)nc(NCc2ccccc2)c1[N+](=O)[O-],/,-2,2,0,-14
O=C(N/N=C/c1ccc(Br)o1)c1cc([N+](=O)[O-])cc([N+](=O)[O-])c1,94*,-4,4,-1,-1
NS(=O)(=O)c1cccc(NS(=O)(=O)c2cccc(C(F)(F)F)c2)c1,/,-2,-8,0,-9
COc1cccc(C2CC(c3ccccc3Cl)Nc3ncnn32)c1 (stereo unspecified),-3,6,-20,0,/
CCCCNC(=O)CS(=O)Cc1nc(-c2ccc(C)cc2)oc1C (stereo unspecified),-6,-5,-20,1,-12
CCc1ccc(OCC(=O)N/N=C/c2cc([N+](=O)[O-])ccc2N2CCOCC2)cc1,78*,-10,10,-2,-9
CC(SCc1ccccc1)C(=O)Nc1ccc2c(c1)OCO2 (stereo unspecified),3,5,/,2,-1
SMILES,L major viab,S1P4 antagonist,S1P3 antag,S1P4 agonist,MDM2 E3 inh
CCn1cc(C2C(C(=O)Nc3cc(C)ccn3)=C(C)NC3=C2C(=O)CC(C)(C)C3)c(C)n1 (stereo unspecified),-8,-2,-1,1,4
CCOC(=O)C1(Cc2ccccc2)CCN(Cc2cccc(OC)c2O)CC1,68*,-12,3,2,-6
Cc1ccc(C(=O)N/C(=C\c2ccc(C(C)C)cc2)C(=O)NCCCN2CCOCC2)cc1,67*,-10,6,-2,-1
CCCCN1CCc2c([nH]c3c(C)cccc23)C1=O,-1,-11,13,0,-6
COc1ccc(C(=O)N2CCN(C3CCN(Cc4ccccc4)CC3)CC2)cc1OC,15,-3,/,2,-14
Cc1cc(/C=C2\SC(=S)N(C)C2=O)c(C)n1-c1cccc(O)c1,/,6,-17,0,-64
